Assay results from ChEMBL document CHEMBL3421560, “Search for factors affecting antibacterial activity and toxicity of 1,2,4-triazole-ciprofloxacin hybrids” (Eur J Med Chem, 2015).
≈ marks a conversion by molar mass, not a printed value.

Legend:
DNA gyrase = DNA gyrase (Escherichia coli, UniProt P0AES4+P0AES6); test: Inhibition of Escherichia coli DNA gyrase after 1 hr by agarose gel electrophoresis; assay type: protein-complex assay
[1] = Inhibition of Escherichia coli DNA topoisomerase 4 using kDNA as substrate after 1 hr by agarose gel electrophoresis
Outline: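 E. coli topoisomerase IV decatenation kit: kDNA (0.5 µg) with 1 U enzyme in supplied buffer plus varying compound levels, 37 °C for 1 h. Stopped as for the gyrase assay, then 1% agarose in TAE, 1.5 h at 80 V, ethidium bromide. IC50 = concentration blocking 50% conversion to decatenated minicircles, by gel densitometry.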

Staphylococcus aureus [2] = test: Antimicrobial activity against methicillin-susceptible Staphylococcus aureus ATCC 6538 after 18 hrs by broth microdilution method; assay type: functional; conditions: ATCC 6538, 18 h
Escherichia coli = test: Antimicrobial activity against Escherichia coli ATCC 25922 after 18 hrs by broth microdilution method; assay type: functional; conditions: ATCC 25922, 18 h
Staphylococcus aureus [3] = test: Ratio of ciprofloxacin MIC to compound MIC for methicillin-susceptible Staphylococcus aureus ATCC 25923; assay type: functional
Staphylococcus aureus [4] = test: Ratio of MBC for methicillin-susceptible Staphylococcus aureus ATCC 25923 to MIC for methicillin-susceptible Staphylococcus aureus ATCC 25923; assay type: functional
Outline: (§1)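 MBC taken as lowest concentration giving >99.9% CFU reduction of the initial inoculum; value is MBC divided by MIC for the same strain.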

Proteus mirabilis = test: Antimicrobial activity against Proteus mirabilis ATCC 12453 after 18 hrs by broth microdilution method; assay type: functional; conditions: ATCC 12453, 18 h
Staphylococcus aureus [5] = test: Antimicrobial activity against Staphylococcus aureus Microbank 14001 after 18 hrs by broth microdilution method; assay type: functional; conditions: Microbank 14001, 18 h
Staphylococcus aureus [6] = test: Antimicrobial activity against methicillin-susceptible Staphylococcus aureus ATCC 25923 after 18 hrs by broth microdilution method; assay type: functional; conditions: ATCC 25923, 18 h
Bacillus cereus = test: Antimicrobial activity against Bacillus cereus ATCC 10876 after 18 hrs by broth microdilution method; assay type: functional; conditions: ATCC 10876, 18 h
Micrococcus luteus = test: Antimicrobial activity against Micrococcus luteus ATCC 10240 after 18 hrs by broth microdilution method; assay type: functional; conditions: ATCC 10240, 18 h
Klebsiella pneumoniae = test: Antimicrobial activity against Klebsiella pneumoniae ATCC 13883 after 18 hrs by broth microdilution method; assay type: functional; conditions: ATCC 13883, 18 h
[7] = test system: Staphylococcus epidermidis; test: Antimicrobial activity against Staphylococcus epidermidis ATCC 12228 after 18 hrs by broth microdilution method; assay type: functional; conditions: ATCC 12228, 18 h
HEK293 = test: Cytotoxicity against HEK293 cells after 72 hrs by MTT assay; assay type: cell-based; conditions: Homo sapiens, HEK293, 48 h; in the assay text read “48 hrs” for “72 hrs”
Outline: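 HEK-293 (ATCC CRL-1573) in MEM with 10% FBS plus penicillin/streptomycin, seeded 3 x 10^5 cells/well, 24 h at 37 °C, 5% CO2. Treated with compounds diluted from 50 mg/mL DMSO stock into medium with 2% FBS for 48 h. Viability by MTT formazan readout; EC50 relative to control cells, mean ± SD of three independent experiments.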

Pseudomonas aeruginosa [8] = test: Antimicrobial activity against Pseudomonas aeruginosa ATCC 9027 after 18 hrs by broth microdilution method; assay type: functional; conditions: ATCC 9027, 18 h
Staphylococcus aureus [9] = test: Ratio of MBC for Staphylococcus aureus Microbank 14001 to MIC for Staphylococcus aureus Microbank 14001; assay type: functional; outline: as §1
Staphylococcus aureus [10] = test: Ratio of MBC for methicillin-susceptible Staphylococcus aureus ATCC 6538 to MIC for methicillin-susceptible Staphylococcus aureus ATCC 6538; assay type: functional; outline: as §1
Bacillus subtilis = test: Antimicrobial activity against Bacillus subtilis […] after 18 hrs by broth microdilution method; assay type: functional
Staphylococcus aureus [11] = test: Ratio of vancomycin MIC to compound MIC for Staphylococcus aureus Microbank 14001; assay type: functional
Pseudomonas aeruginosa [12] = test: Ratio of ciprofloxacin MIC to compound MIC for Pseudomonas aeruginosa ATCC 9027; assay type: functional
Staphylococcus aureus [13] = test: Ratio of ciprofloxacin MIC to compound MIC for methicillin-susceptible Staphylococcus aureus ATCC 6538; assay type: functional

## CCCc1nn(CN2CCN(c3cc4c(cc3F)c(=O)c(C(=O)O)cn4C3CC3)CC2)c(=S)n1-c1cccc(I)c1
DNA gyrase
  IC50: 6.28 µM
[1]
  IC50: 155 µM

## O=C(O)c1cn(C2CC2)c2cc(N3CCN(Cn4nc(-c5ccc(O)cc5)n(-c5ccc(F)cc5)c4=S)CC3)c(F)cc2c1=O
Staphylococcus aureus [2]
  MIC: 0.19 µM (≈ 0.12 µg/mL)
Escherichia coli
  MIC: 0.024 µM (≈ 0.0151 µg/mL)
Staphylococcus aureus [3]
  Ratio: 16
Staphylococcus aureus [4]
  Ratio: <=4
Proteus mirabilis
  MIC: 0.048 µM (≈ 0.0303 µg/mL)
Staphylococcus aureus [5]
  MIC: 0.19 µM (≈ 0.12 µg/mL)
Staphylococcus aureus [6]
  MIC: 0.19 µM (≈ 0.12 µg/mL)
Bacillus cereus
  MIC: 0.095 µM (≈ 0.0599 µg/mL)
Micrococcus luteus
  MIC: 1.55 µM (≈ 0.978 µg/mL)
Klebsiella pneumoniae
  MIC: 0.19 µM (≈ 0.12 µg/mL)
[7]
  MIC: 0.095 µM (≈ 0.0599 µg/mL)
HEK293
  EC50: 106 µM
Pseudomonas aeruginosa [8]
  MIC: 0.38 µM (≈ 0.24 µg/mL)
Staphylococcus aureus [9]
  Ratio: <=4
Staphylococcus aureus [10]
  Ratio: <=4
Bacillus subtilis
  MIC: 0.048 µM (≈ 0.0303 µg/mL)

## O=C(O)c1cn(C2CC2)c2cc(N3CCN(Cn4nc(-c5ccccc5O)n(Cc5ccc(F)cc5)c4=S)CC3)c(F)cc2c1=O
Staphylococcus aureus [2]
  MIC: 0.19 µM (≈ 0.122 µg/mL)
Escherichia coli
  MIC: 0.011 µM (≈ 0.00709 µg/mL)
Staphylococcus aureus [4]
  Ratio: <=4
Proteus mirabilis
  MIC: 0.023 µM (≈ 0.0148 µg/mL)
Staphylococcus aureus [5]
  MIC: 0.046 µM (≈ 0.0297 µg/mL)
Staphylococcus aureus [6]
  MIC: 0.76 µM (≈ 0.49 µg/mL)
Staphylococcus aureus [11]
  Ratio: 15
Bacillus cereus
  MIC: 0.093 µM (≈ 0.06 µg/mL)
Micrococcus luteus
  MIC: 0.76 µM (≈ 0.49 µg/mL)
Klebsiella pneumoniae
  MIC: 0.093 µM (≈ 0.06 µg/mL)
[7]
  MIC: 0.046 µM (≈ 0.0297 µg/mL)
Pseudomonas aeruginosa [8]
  MIC: 0.046 µM (≈ 0.0297 µg/mL)
Staphylococcus aureus [9]
  Ratio: <=4
Staphylococcus aureus [10]
  Ratio: <=4
Bacillus subtilis
  MIC: 0.011 µM (≈ 0.00709 µg/mL)

## O=C(O)c1cn(C2CC2)c2cc(N3CCNCC3)c(F)cc2c1=O [CIPROFLOXACIN]
Staphylococcus aureus [2]
  MIC: 0.72 µM (≈ 0.239 µg/mL)
Escherichia coli
  MIC: 0.024 µM (≈ 0.00795 µg/mL)
[1]
  IC50: 80 µM
Proteus mirabilis
  MIC: 0.045 µM (≈ 0.0149 µg/mL)
Staphylococcus aureus [6]
  MIC: 2.96 µM (≈ 0.981 µg/mL)
Bacillus cereus
  MIC: 0.36 µM (≈ 0.119 µg/mL)
Micrococcus luteus
  MIC: 5.88 µM (≈ 1.95 µg/mL)
Klebsiella pneumoniae
  MIC: 0.36 µM (≈ 0.119 µg/mL)
[7]
  MIC: 1.48 µM (≈ 0.49 µg/mL)
Pseudomonas aeruginosa [8]
  MIC: 0.72 µM (≈ 0.239 µg/mL)
Bacillus subtilis
  MIC: 0.09 µM (≈ 0.0298 µg/mL)

## O=C(O)c1cn(C2CC2)c2cc(N3CCN(Cn4nc(-c5cccc(O)c5)n(-c5cc(Cl)cc(Cl)c5)c4=S)CC3)c(F)cc2c1=O
DNA gyrase
  IC50: 6.05 µM
[1]
  IC50: 78.7 µM

## O=C(O)c1cn(C2CC2)c2cc(N3CCN(Cn4nc(-c5cccc(O)c5)n(-c5cccc(I)c5)c4=S)CC3)c(F)cc2c1=O
DNA gyrase
  IC50: 9.78 µM
[1]
  IC50: 78.1 µM

## COc1ccc(-n2c(-c3ccc(O)cc3)nn(CN3CCN(c4cc5c(cc4F)c(=O)c(C(=O)O)cn5C4CC4)CC3)c2=S)cc1
Staphylococcus aureus [2]
  MIC: 0.19 µM (≈ 0.122 µg/mL)
Escherichia coli
  MIC: 0.012 µM (≈ 0.00771 µg/mL)
Staphylococcus aureus [4]
  Ratio: <=4
Proteus mirabilis
  MIC: 0.023 µM (≈ 0.0148 µg/mL)
Staphylococcus aureus [5]
  MIC: 0.093 µM (≈ 0.0598 µg/mL)
Staphylococcus aureus [6]
  MIC: 0.76 µM (≈ 0.488 µg/mL)
Bacillus cereus
  MIC: 0.19 µM (≈ 0.122 µg/mL)
Micrococcus luteus
  MIC: 1.52 µM (≈ 0.977 µg/mL)
Klebsiella pneumoniae
  MIC: 0.093 µM (≈ 0.0598 µg/mL)
[7]
  MIC: 0.37 µM (≈ 0.238 µg/mL)
HEK293
  EC50: 105 µM
Pseudomonas aeruginosa [8]
  MIC: 0.023 µM (≈ 0.0148 µg/mL)
Pseudomonas aeruginosa [12]
  Ratio: 31
Staphylococcus aureus [9]
  Ratio: <=4
Staphylococcus aureus [10]
  Ratio: <=4
Bacillus subtilis
  MIC: 0.023 µM (≈ 0.0148 µg/mL)

## COc1ccc(Cn2c(-c3cccc(O)c3)nn(CN3CCN(c4cc5c(cc4F)c(=O)c(C(=O)O)cn5C4CC4)CC3)c2=S)cc1
Staphylococcus aureus [2]
  MIC: 0.091 µM (≈ 0.0598 µg/mL)
Escherichia coli
  MIC: 0.011 µM (≈ 0.00722 µg/mL)
Staphylococcus aureus [3]
  Ratio: 16
Staphylococcus aureus [4]
  Ratio: <=4
Proteus mirabilis
  MIC: 0.023 µM (≈ 0.0151 µg/mL)
Staphylococcus aureus [13]
  Ratio: 8
Staphylococcus aureus [5]
  MIC: 0.046 µM (≈ 0.0302 µg/mL)
Staphylococcus aureus [6]
  MIC: 0.18 µM (≈ 0.118 µg/mL)
Staphylococcus aureus [11]
  Ratio: 15
Bacillus cereus
  MIC: 0.18 µM (≈ 0.118 µg/mL)
Micrococcus luteus
  MIC: 1.49 µM (≈ 0.979 µg/mL)
Klebsiella pneumoniae
  MIC: 0.091 µM (≈ 0.0598 µg/mL)
[7]
  MIC: 0.091 µM (≈ 0.0598 µg/mL)
HEK293
  EC50: 62.9 µM
Pseudomonas aeruginosa [8]
  MIC: 0.18 µM (≈ 0.118 µg/mL)
Staphylococcus aureus [9]
  Ratio: <=4
Staphylococcus aureus [10]
  Ratio: <=4
Bacillus subtilis
  MIC: 0.091 µM (≈ 0.0598 µg/mL)

## O=C(O)c1cn(C2CC2)c2cc(N3CCN(Cn4nc(-c5cccc(O)c5)n(Cc5ccc(F)cc5)c4=S)CC3)c(F)cc2c1=O
Staphylococcus aureus [2]
  MIC: 0.093 µM (≈ 0.06 µg/mL)
Escherichia coli
  MIC: 0.006 µM (≈ 0.00387 µg/mL)
Staphylococcus aureus [4]
  Ratio: <=4
Proteus mirabilis
  MIC: 0.006 µM (≈ 0.00387 µg/mL)
Staphylococcus aureus [13]
  Ratio: 8
Staphylococcus aureus [5]
  MIC: 0.37 µM (≈ 0.239 µg/mL)
Staphylococcus aureus [6]
  MIC: 0.37 µM (≈ 0.239 µg/mL)
Bacillus cereus
  MIC: 0.093 µM (≈ 0.06 µg/mL)
Micrococcus luteus
  MIC: 0.76 µM (≈ 0.49 µg/mL)
Klebsiella pneumoniae
  MIC: 0.046 µM (≈ 0.0297 µg/mL)
[7]
  MIC: 0.19 µM (≈ 0.122 µg/mL)
HEK293
  EC50: 69.5 µM
Pseudomonas aeruginosa [8]
  MIC: 0.093 µM (≈ 0.06 µg/mL)
Staphylococcus aureus [9]
  Ratio: <=4
Staphylococcus aureus [10]
  Ratio: <=4
Bacillus subtilis
  MIC: 0.023 µM (≈ 0.0148 µg/mL)

## COc1ccc(Cn2c(-c3ccccc3O)nn(CN3CCN(c4cc5c(cc4F)c(=O)c(C(=O)O)cn5C4CC4)CC3)c2=S)cc1
Staphylococcus aureus [2]
  MIC: 0.091 µM (≈ 0.0598 µg/mL)
Escherichia coli
  MIC: 0.011 µM (≈ 0.00722 µg/mL)
Staphylococcus aureus [4]
  Ratio: <=4
Proteus mirabilis
  MIC: 0.023 µM (≈ 0.0151 µg/mL)
Staphylococcus aureus [13]
  Ratio: 8
Staphylococcus aureus [5]
  MIC: 0.091 µM (≈ 0.0598 µg/mL)
Staphylococcus aureus [6]
  MIC: 0.36 µM (≈ 0.236 µg/mL)
Bacillus cereus
  MIC: 0.091 µM (≈ 0.0598 µg/mL)
Micrococcus luteus
  MIC: 1.49 µM (≈ 0.979 µg/mL)
Klebsiella pneumoniae
  MIC: 0.023 µM (≈ 0.0151 µg/mL)
[7]
  MIC: 0.046 µM (≈ 0.0302 µg/mL)
HEK293
  EC50: 78.7 µM
Pseudomonas aeruginosa [8]
  MIC: 0.023 µM (≈ 0.0151 µg/mL)
Pseudomonas aeruginosa [12]
  Ratio: 31
Staphylococcus aureus [9]
  Ratio: <=4
Staphylococcus aureus [10]
  Ratio: <=4
Bacillus subtilis
  MIC: 0.011 µM (≈ 0.00722 µg/mL)
